PubChem BioAssay AID651999 (Sanford-Burnham Center for Chemical Genomics, 2013)
About 1,400 (0.39%) of roughly 360,000 compounds were called active.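 The calls were made as follows: active = pattern-corrected inhibition above about 35%, with an unprinted fluorescence ratio check between 0.5 and 1.5 (limit read from the data, passing the limit was not always enough); inactive = the rest.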 This excerpt belongs to a sample that is enriched for actives.

molecular target: COP9 signalosome complex subunit 5 (Homo sapiens) (UniProt Q92905); test: CSN5 deneddylase inhibitors on cullin-RING ligase – biochemical, fluorescence polarization, uHTS, primary screen (AID 651999); conditions: Purified CSN, SCF-Nedd8-OG deneddylation, at 12.5 µM, hits give high values;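 also: 0% = enzyme with substrate and 100% = substrate without enzyme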
Method in brief: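 Material: purified human Csn5 enzyme expressed in HEK293T cells / Medium: Tris buffer pH 7.5, NaCl, DTT, Tween-20, trehalose, ovalbumin / Compound dosing: 12.5 µM single point / Schedule: 90 min incubation of compound, enzyme and substrate at room temperature / Signal: fluorescence polarization of the substrate / Control set: no-enzyme wells high, enzyme-with-substrate wells low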

Sequence of COP9 signalosome complex subunit 5 (Homo sapiens) (Q92905 whole entry, looked up, one chain of several): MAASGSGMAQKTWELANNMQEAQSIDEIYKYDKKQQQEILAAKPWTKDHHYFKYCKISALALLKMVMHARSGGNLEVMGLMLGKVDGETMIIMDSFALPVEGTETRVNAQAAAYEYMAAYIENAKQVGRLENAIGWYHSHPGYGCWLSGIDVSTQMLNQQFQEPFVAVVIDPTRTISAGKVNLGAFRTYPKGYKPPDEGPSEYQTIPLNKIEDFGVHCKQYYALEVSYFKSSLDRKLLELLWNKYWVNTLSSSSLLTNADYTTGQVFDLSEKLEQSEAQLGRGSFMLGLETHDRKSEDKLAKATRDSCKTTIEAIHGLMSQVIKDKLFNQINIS

inhibition, inactive:
O=C1CC(c2c(F)cccc2Cl)C(n2cncn2)C(O)=C1C1NCCc2ccccc21 (stereo unspecified) -3.94%
Cc1nn(C)c(Cl)c1CN1CCC(Oc2ccc(C(=O)N3CCCC3)cc2)CC1 -0.97%
NC(=O)c1c(NC(=O)CSc2nnc(-c3ccco3)n2N)sc2c1CCCC2 10.7%
O=C(CC[C@H]1O[C@@H](n2ccc(=O)[nH]c2=O)[C@H](O)[C@@H]1O)N[C@H](Cc1ccccc1)C(=O)NCc1ccco1 -1.91%
CC(=O)Nc1cc(-c2ccc(N3CCN(C)CC3)cc2)cn2c(-c3ccc(F)cc3)cnc12 9.21%
CCOC(=O)CN(C)S(=O)(=O)c1ccc(-c2cc(C(=O)OC)sc2C(F)(F)F)cc1 1.34%
CCC(C)(C)n1nnnc1CN1CCN(c2nc3ccc(C)cc3cc2C#N)CC1 1.36%
Cc1ccc(CC2C(=O)N(c3ccc(F)cc3)C(=O)C2C)cc1 (stereo unspecified) -0.88%
Fc1ccc(-n2c(Cc3ccccc3)nnc2SCc2nc(-c3ccc(Cl)cc3)no2)cc1 5.36%
Cc1ccc(OCCNC(=O)c2cccc(S(=O)(=O)N3CCN(Cc4ccccc4)CC3)c2)cc1 -1.93%
COc1ccc(CCc2nc(-c3cccs3)no2)cc1 1.58%
Cc1ccc(NC(=O)CN(C)S(=O)(=O)c2cnc[nH]2)cc1C -2.5%
Cn1ccnc1-c1nnn(-c2ccc(F)cc2)n1 -1.15%
CN(C)N=Nc1ccc2nc[nH]c2c1 -1.48%
COc1ccc(C)cc1NC(=O)c1cc(-c2ccccc2)nc2c1cnn2C(C)C -2.82%
O=C(CCN1C(=O)c2ccccc2C1=O)NNC(=O)c1ccc(Cl)cc1Cl -5.29%
O=C(Nc1ccc(Cl)c(Cl)c1)c1ccccc1NC(=O)C1CC=CCC1C(=O)O (stereo unspecified) -4.09%
Nc1nnc2c(C(F)(F)F)nc3ccccc3n12 0.57%
CCN(CC)C(=O)CSc1nnc(-c2ccc(S(=O)(=O)NCc3ccccc3Cl)cc2)o1 -2.99%
CCOc1ccc(/C=C(/NC(=O)c2ccccc2)C(=O)NCCC(=O)O)cc1 -10.6%
CC/C(Cc1ccccc1)=N/NC(=O)CCn1nnc2ccccc21 1.26%
O=C(O)c1ccccc1NC(=S)NC(NC(=O)c1ccccc1[N+](=O)[O-])C(Cl)(Cl)Cl (stereo unspecified) 0.72%
O=S(=O)(Nc1ccc2ccccc2c1)N1CCCCC1 -1.67%
Nc1c(-c2ccc(F)cc2)cnc2ncnn12 2.66%
Cc1cccc(N2C(=O)SC(SC(=Nc3ccccc3)Nc3ccccc3)C2=O)c1 (stereo unspecified) -2.12%
Cc1noc(NS(=O)(=O)c2ccc(N3CC(O)=C(c4ccccc4)C3=N)cc2)c1C 2.49%
Cc1ccccc1C(=O)NNC(=O)CN1C(=O)c2ccccc2C1=O 6.43%
Cc1cc(NS(=O)(=O)c2ccc(NC(=O)c3cccc(OC(F)F)c3)cc2)nc(C)n1 2.76%
CCC(=O)Nc1ccc2nn(-c3ccc(F)cc3)nc2c1 -3.58%
Cc1cc(Br)cn2c(Cc3cccc(F)c3)c(-c3cccc(Br)c3)nc12 1.9%
O=C(Nc1cccnc1)c1cc2cc(Br)ccc2oc1=O 5.43%
CN(CC(=O)NC1CCCCC1)S(=O)(=O)c1cccc2cccnc12 -6.5%
CCCNC(=O)c1ccc(N2CCC3(CC2)CC(c2cccc(Br)c2)=NO3)c(NC(=O)c2ccco2)c1 -1.32%
CSCCC(NS(=O)(=O)c1ccc(C)cc1)C(=O)N(C)CC(=O)Nc1ccccc1Br (stereo unspecified) 1.95%
CC(=O)N1CCN(S(=O)(=O)c2c(F)cc(F)c(Cl)c2F)CC1 -5.22%
CCCn1c(C)cc(-c2csc(NC(=O)CCc3nc4ccccc4c(=O)[nH]3)n2)c1C 5.04%
CCc1c(O)nc(SCC(=O)Nc2ccccc2)n(C(C)CC)c1=O (stereo unspecified) 2.98%
Cc1nonc1OCCn1nnnc1N -0.98%
CC1(C)C=Cc2c(ccc3c2OC[C@@H](c2ccc(O)cc2O)C3)O1 1.92%
CC1O[C@H](OC2C(COC3OC(CO)C(O)[C@H](O)C3O)OC(OC3CC[C@]4(C)C(CC[C@@]5(C)[C@@H]4C=C[C@]46OC[C@@]7(CCC(C)(C)C[C@H]74)C(O)C[C@@]56C)C3(C)C)C(O)C2O)C(O)C(O)C1O (stereo partly specified) -2.09%
CCN(/N=C/c1ccc(N(C)C)cc1)c1nc2ccccc2[nH]1 -1.85%

inhibition, active:
CCC(C)Cn1c(O)cc2nn(-c3nc4ccccc4s3)c(=O)c-2c1C (stereo unspecified) 35.4%
O=C(CCN1C(=O)/C(=C/c2cccs2)SC1=S)NNC(=O)c1cccc(O)c1 51.4%
C#CCOCCOCCOCCNc1nc(N2CCN(C(=O)C([C@@H](C)O)n3cc([C@@H](N)CCCCN)nn3)CC2)nc(N2CCN(C(=O)[C@H](CCCCN)n3cc(CN)nn3)CC2)n1 (stereo partly specified) 37%
O=C(CSc1nc2ccccc2c(=O)[nH]1)Nc1nc(-c2ccc(Br)cc2)cs1 55.8%
COc1ccc2[nH]c3c(C)c4cc[n+](C)cc4c(C)c3c2c1 102%
COc1ccc(NC(=O)CSc2nc3ccccc3c(=O)n2C)cc1 81.7%
CC(=O)c1cc(NC(=O)c2ccccc2)c(=O)oc1/C=C/N(C)C 55.4%
Cc1cc(Br)cn2c(Cc3ccsc3)c(-c3ccc(C#N)cc3)nc12 77.2%
Cc1cccn2c(=O)c3cc(C(=O)NC4CCCCC4)sc3nc12 38.6%
Cc1ccc(NC(=O)COc2ccc(/C=N\NC(=O)c3cccnc3)cc2)cc1C 158%
